An excerpt weighted towards active compounds, which were near 4.1% of everything screened.
T cruzi repl: T. cruzi replication inhibition | T. cruzi beta-gal in NIH3T3, luminescence, 90 h | inhibition, % (concentration not given with the values) | 300,000 tested, 1.4% active;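 active = mean inhibition across valid replicates above about 55%, limit read from the data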;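 note: signal also drops with host cell toxicity which is not excluded here; higher percent means less beta-gal luminescence so fewer parasites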
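Incubation – ≥90 h infection period, 3 h prior cell attachment · System – NIH/3T3 fibroblasts plus reporter T. cruzi · Doses – compound pinned at 50 nL/well, DMSO · Read-out basis – percent inhibition of parasite-derived β-gal signal · Signal – luminescent β-galactosidase signal after 60 min lysis · Also added – 5000 T. cruzi trypomastigotes/well · Medium – Low-serum DMEM with 2% FBS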
HCV NS3 hel inh: inhibitors of Hepatitis C virus NS3 helicase; inhibition, % at 10.9 µM; 290,000 tested, 0.56% active; NS3 helicase DNA unwinding, Cy5 molecular beacon fluorescence;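 active = inhibition above the mean of all tested compounds plus 3 SD, set per campaign, cut at about 35% in these data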
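System: Hepatitis C virus NS3 helicase domain fragment enzyme | Reagent: Annealed dual-labelled DNA beacon duplex, ATP-started | Compound dosing: 10.9 µM single point, 0.8% DMSO | Incubation: 1 h reaction at 25 °C, ATP-initiated | Technique: Cy5 fluorescence | Evaluation: Percent inhibition from t60/t0 fluorescence ratio | Benchmarks: Low DMSO, high thioflavine S at 110 µM | Replication: Singlicate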
DNA FID counter: fluorescent intercalator displacement, NS3 helicase counter-screen. DNA fluorescent intercalator displacement, fluorescence. inhibition, % at 7.9 µM. 290,000 tested, 0.17% active. AID 1845; in the data active = inhibition above about 37%;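 note: higher means more ethidium bromide displaced from hairpin DNA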
MEKK2wt PB1 HTS: raises or lowers MEK5 binding to wildtype human MEKK2 PB1 domain | Q9Y2U5 | bead flow cytometry, Alexa488-MEK5 binding to MEKK2 WT; actives lie on both sides | binding response (% of control), % at 10 µM | 290,000 tested, 1.1% active | AID 1531; in the data active = binding response below about 67% or above about 130%
MEKK2mut PB1 HTS: signal of MEK5 binding to mutant human MEKK2 PB1 domain; bead flow cytometry, Alexa488-MEK5 binding to MEKK2 mutant; percent response, % at 10 µM; 290,000 tested, 0.35% active; AID 1530; in the data active = percent response above about 24%, passing the limit was not always enough
MEKK3 PB1 HTS: raises or lowers MEK5 binding to the human MEKK3 PB1 domain | Q99759 | bead-based flow cytometry, Alexa488-MEK5 binding to MEKK3; actives lie on both sides; 0 = blocked by unlabeled MEK5, 100 = vehicle | binding response (% of control), % at 10 µM | 290,000 tested, 1.4% active;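 active = binding response more than 3 SD above or below the average of its plate-row segment, actives on both sides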;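 note: Alexa488 bead fluorescence after subtracting the streptavidin-only scavenger bead signal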
Target sequence (Q99759 whole entry, looked up, the tested form may be a part): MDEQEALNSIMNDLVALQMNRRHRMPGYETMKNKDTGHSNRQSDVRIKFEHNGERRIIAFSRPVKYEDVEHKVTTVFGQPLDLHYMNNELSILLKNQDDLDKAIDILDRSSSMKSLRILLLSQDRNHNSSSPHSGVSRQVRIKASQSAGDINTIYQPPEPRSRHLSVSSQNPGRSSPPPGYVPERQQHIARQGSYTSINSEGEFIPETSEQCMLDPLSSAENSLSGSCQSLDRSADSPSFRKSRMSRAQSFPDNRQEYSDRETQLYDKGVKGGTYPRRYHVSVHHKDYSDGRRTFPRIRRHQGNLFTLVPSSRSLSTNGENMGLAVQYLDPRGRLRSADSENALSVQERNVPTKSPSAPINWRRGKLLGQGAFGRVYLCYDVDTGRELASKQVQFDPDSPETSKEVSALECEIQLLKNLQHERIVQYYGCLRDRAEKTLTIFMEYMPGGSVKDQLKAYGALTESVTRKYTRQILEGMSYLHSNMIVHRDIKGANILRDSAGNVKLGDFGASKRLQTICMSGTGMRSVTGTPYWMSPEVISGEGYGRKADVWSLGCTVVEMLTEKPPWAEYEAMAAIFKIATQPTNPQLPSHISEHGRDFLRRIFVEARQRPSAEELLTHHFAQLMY
MEKK2wt confirm: raises or lowers MEK5 binding to wildtype human MEKK2, retest | shares compounds with MEKK3 PB1 HTS | bead flow cytometry, Alexa488-MEK5 binding to MEKK2 WT; actives lie on both sides | binding response (% of control), % at 10 µM | 5,900 tested, 2.4% active | AID 1892; in the data active = binding response below about 16% or above about 210%; inactive = in between
MEKK2mut confirm: signal of MEK5 binding to mutant human MEKK2, retest | 5,900 tested, 2% active | bead flow cytometry, Alexa488-MEK5 binding to MEKK2 mutant | shares compounds with MEKK3 PB1 HTS | AID 1893 | percent response, % at 10 µM; in the data active = percent response mostly above about 71%, no sharp cut-off; inactive = mostly below about 38%;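 note: higher means compound restores mutant binding toward wildtype level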
MEKK3 confirm: MEKK3-MEK5 PB1 inhibition, single concentration confirmation. shares compounds with MEKK3 PB1 HTS. bead flow cytometry, Alexa488-MEK5 binding to MEKK3; hits give low values. binding response (% of control), % at 10 µM. 5,900 tested, 1.8% active. AID 1894;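 active = binding response below 72% of control, or above a set upper limit, though filed actives all read lower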;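 note: lower values mean stronger disruption of MEK5 binding to MEKK3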
Each line names hits and unclear results; the compound was inactive in the other large screens (follow-up assays come after a bar, where shown); [ ] = dose if it differs, or a comment.

CCC(=O)N1CC2(C)CN(C(=O)CC)CC(C)(C1)C2	MEKK3 PB1 HTS 129 | MEKK2wt confirm inactive | MEKK2mut confirm inactive | MEKK3 confirm inactive
CCCCCN=C(N)N/N=C/c1c[nH]c2ccc(OC)cc12	MEKK2wt PB1 HTS 263.0, MEKK2mut PB1 HTS 40.0 (no result: HCV NS3 hel inh, DNA FID counter) | MEKK2wt confirm inactive | MEKK2mut confirm inactive | MEKK3 confirm inactive
CC(=O)Nc1nnc(C2=COCCO2)o1	MEKK3 PB1 HTS 58.0[inhibitor] | MEKK2wt confirm inactive | MEKK2mut confirm inactive | MEKK3 confirm inactive
CN1CCN(CCC(=O)Nc2ccccc2)CC1	none
O/N=C\c1cnc(N2CCN(c3ccccc3)CC2)s1	none
O=C(O)CN1C(=O)C(=O)N(Cc2ccc(Cl)c(Cl)c2)C1=O	none
CC1CC(C)CN(C(=O)CCCNC(=O)c2ccc(Cl)cc2)C1 (stereo unspecified)	none
CC1CC(C)CN(C(=O)CN2CCN(Cc3ccc(Cl)cc3)C2=O)C1 (stereo unspecified)	MEKK3 PB1 HTS 128 | MEKK2wt confirm inactive | MEKK2mut confirm inactive | MEKK3 confirm inactive
O=C(O)/C=C/C(=O)OC1CC2CCC1C2 (stereo unspecified)	MEKK3 PB1 HTS 134 | MEKK2wt confirm inactive | MEKK2mut confirm inactive | MEKK3 confirm inactive
COc1ccc2nc(NC(=O)CN(C)S(=O)(=O)c3cccs3)sc2c1	MEKK2wt PB1 HTS -7.0[inhibitor], MEKK3 PB1 HTS 1.0[inhibitor] | MEKK2wt confirm inactive | MEKK2mut confirm inactive | MEKK3 confirm inactive
O=C(CCCCCNC(=O)N1CCn2c1nc1ccccc12)NCc1ccccc1Cl	none
Cc1cc(C)nc(NS(=O)(=O)c2ccc(NC(=O)C3(c4ccccc4)CCCC3)cc2)n1	none
COc1ccccc1N(CC(=O)N1CCCC1)S(=O)(=O)c1ccc(C)cc1	none
Cc1ccc(NC(=O)Cn2nc(-c3ccccc3)nc2-c2ccccc2)c(C)c1	MEKK3 PB1 HTS 150.0 | MEKK2wt confirm inactive | MEKK2mut confirm inactive | MEKK3 confirm inactive
CC(C)NC(=O)C(c1ccc(F)cc1)N(Cc1ccco1)C(=O)CCC(=O)Nc1ccccn1 (stereo unspecified)	none
COc1ccc(Cl)cc1NC(=O)C1CCN(C(=O)C2CC(=O)N(c3ccc(C)cc3)C2)CC1 (stereo unspecified)	none
O=C(CN1C(=O)COc2ccccc21)NCCCN1CCCCC1	none
Cc1noc(C)c1COc1ccccc1C(=O)NNC(=O)C(C)Oc1ccccc1F (stereo unspecified)	none (no result: HCV NS3 hel inh, DNA FID counter, MEKK2wt PB1 HTS, MEKK2mut PB1 HTS, MEKK3 PB1 HTS)
CCCNC(=O)Cc1c(C)oc2ccccc12	MEKK3 PB1 HTS 130 | MEKK2wt confirm inactive | MEKK2mut confirm inactive | MEKK3 confirm inactive
CC(C)CN(C(=O)COC(=O)C1CC1)c1c(N)n(Cc2ccccc2)c(=O)[nH]c1=O	none (no result: HCV NS3 hel inh, DNA FID counter, MEKK2wt PB1 HTS, MEKK2mut PB1 HTS, MEKK3 PB1 HTS)
O=C(Nc1ccc(Cl)c(Cl)c1)c1ccc(Cl)c(Cl)c1	MEKK2wt PB1 HTS 162.0, MEKK2mut PB1 HTS 56.0 | MEKK2wt confirm inactive | MEKK2mut confirm inactive | MEKK3 confirm inactive
CC(C)(C)c1ccc(NC(=O)c2c(F)cccc2Cl)cc1	MEKK2wt PB1 HTS 34[inhibitor], MEKK3 PB1 HTS 47[inhibitor] | MEKK2wt confirm inactive | MEKK2mut confirm inactive | MEKK3 confirm inactive
O=C(NCC(=O)N(c1ccc(F)cc1)C(C(=O)NC1CCCC1)c1cccnc1)c1cccs1 (stereo unspecified)	none
C#CCOCCOCCOCCNc1nc(N2CCN(C(=O)[C@H]([C@@H](C)CC)n3cc([C@@H](N)Cc4ccc(O)cc4)nn3)CC2)nc(N2CCN(C(=O)[C@H](Cc3cc4ccccc4[nH]3)n3cc([C@@H](N)C(C)CC)nn3)CC2)n1 (stereo partly specified)	MEKK2wt PB1 HTS 237, MEKK2mut PB1 HTS 91 | MEKK2wt confirm 216 | MEKK2mut confirm inactive | MEKK3 confirm inactive
C=CCc1c(C)nc(-c2ccccc2)nc1N/N=C/c1ccccc1	none
COCCNC(=O)CNC(=O)c1nn(-c2ccc(OC)c(Cl)c2)c(=O)c2ccccc12	MEKK2wt PB1 HTS 135, MEKK3 PB1 HTS 143 | MEKK2wt confirm inactive | MEKK2mut confirm inactive | MEKK3 confirm inactive
COc1cc(Br)cc(/C=C/c2ccc3cccc(O)c3n2)c1O	none
O=C(CCS(=O)(=O)c1ccc(F)cc1)Nc1nc(-c2ccncc2)cs1	none
Cc1ccc(-n2nc(C)c3c(C)c(CCC(=O)Nc4ccc(CN5CCCC5)cc4)c(C)nc32)cc1	T cruzi repl 71.7, MEKK2wt PB1 HTS 191.0 | MEKK2wt confirm inactive | MEKK2mut confirm inactive | MEKK3 confirm inactive
CNCCC(Oc1ccc(C(F)(F)F)cc1)c1ccccc1 (stereo unspecified)	MEKK2wt PB1 HTS 139.0 | MEKK2wt confirm inactive | MEKK2mut confirm inactive | MEKK3 confirm inactive
O=C(CCNC(=O)C1CCN(S(=O)(=O)c2ccc(F)cc2)CC1)NC1CC1	none
O=c1c2ccccc2c(C=Nc2ccc(Cl)cn2)c(O)n1-c1cc(Cl)ccc1N1CCOCC1	MEKK2wt PB1 HTS 2.0[inhibitor], MEKK3 PB1 HTS 2.0[inhibitor] | MEKK2wt confirm inactive | MEKK2mut confirm inactive | MEKK3 confirm inactive
Cc1cc(C)c2sc(N(CCN(C)C)C(=O)CCS(=O)(=O)c3ccccc3)nc2c1	none
O=C1N=c2ccccc2=C1c1c(O)n(-c2cccc(F)c2)[nH]c1=O	none
COc1ccc2cc(CN(Cc3cccs3)Cc3nnnn3Cc3ccccc3)c(=O)[nH]c2c1	none
CCOP(=O)(OCC)c1nc(-c2ccc(Cl)cc2Cl)oc1N1CCCCC1	MEKK3 PB1 HTS 39[inhibitor] | MEKK2wt confirm inactive | MEKK2mut confirm inactive | MEKK3 confirm inactive
NCCNc1ccc([N+](=O)[O-])c(Sc2nc3ccccc3[nH]2)c1	none
Cc1ccc(S(=O)(=O)N2CCC(C(=O)N3CCCC(C(F)(F)F)C3)CC2)cc1C (stereo unspecified)	none (no result: HCV NS3 hel inh, DNA FID counter, MEKK2wt PB1 HTS, MEKK2mut PB1 HTS, MEKK3 PB1 HTS)
O=C1/C(=C/c2ccncc2)SC(=S)N1N1CCOCC1	MEKK2wt PB1 HTS 37.0[inhibitor], MEKK3 PB1 HTS 42.0[inhibitor] | MEKK2wt confirm inactive | MEKK2mut confirm inactive | MEKK3 confirm inactive
O=C(CCN=C1NS(=O)(=O)c2ccccc21)OCc1nnc(-c2ccccc2)o1	none (no result: HCV NS3 hel inh, DNA FID counter, MEKK2wt PB1 HTS, MEKK2mut PB1 HTS, MEKK3 PB1 HTS)
O=C(C1=C[C@@H](c2coc3ccccc3c2=O)C[C@@H](OCc2ccc(CO)cc2)O1)N1CCOCC1	MEKK3 PB1 HTS 82[inhibitor] | MEKK2wt confirm inactive | MEKK2mut confirm inactive | MEKK3 confirm inactive
COc1ccc(OC)c(C(=O)CC2OC(=O)c3ccccc32)c1 (stereo unspecified)	none
COc1cc(/C=N/NC(=O)c2ccccc2O)ccc1OCC(=O)Nc1ccccc1	none

Screening results deposited in PubChem by several laboratories.
